Screening results (PubChem)
This is a sample that favours compounds with a hit; in the whole collection about 1.5% have one here.
TPT1 inhibitor – blocks Candida albicans tRNA 2'-phosphotransferase; 300,000 compounds, 0.81% hits; recombinant caTPT1, FP RNA substrate dephosphorylation; inhibition, % at 5 µM;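 active = inhibition above the mean of all tested compounds plus 3 SD, set per screening campaign, cut at about 24% in these data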;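 also: plate controls were DMSO alone for no effect and ferristatin control at 100 nM for full effect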
Rpn11 block – blocks the human proteasome subunit Rpn11; O00487; 360,000 compounds, 0.59% hits; calls only at 20 µM; human 26S proteasome, Ub4-pepOG fluorescence polarization; 20S core pre-blocked with epoxomicin;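 active = inhibition at 20 µM, scaled to each plate's controls, above about 33%, limit read from the data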
HNF4A DNA FP – change in binding of human HNF4 alpha to DNA | P41235 | HNF4a-FITC DNA binding, fluorescence polarization, 1 h | activity change, % at 10 µM | 360,000 compounds, 0.3% hits; in the data active = activity change above about 30%, passing the limit was not always enough
Target sequence (P41235 whole entry, looked up): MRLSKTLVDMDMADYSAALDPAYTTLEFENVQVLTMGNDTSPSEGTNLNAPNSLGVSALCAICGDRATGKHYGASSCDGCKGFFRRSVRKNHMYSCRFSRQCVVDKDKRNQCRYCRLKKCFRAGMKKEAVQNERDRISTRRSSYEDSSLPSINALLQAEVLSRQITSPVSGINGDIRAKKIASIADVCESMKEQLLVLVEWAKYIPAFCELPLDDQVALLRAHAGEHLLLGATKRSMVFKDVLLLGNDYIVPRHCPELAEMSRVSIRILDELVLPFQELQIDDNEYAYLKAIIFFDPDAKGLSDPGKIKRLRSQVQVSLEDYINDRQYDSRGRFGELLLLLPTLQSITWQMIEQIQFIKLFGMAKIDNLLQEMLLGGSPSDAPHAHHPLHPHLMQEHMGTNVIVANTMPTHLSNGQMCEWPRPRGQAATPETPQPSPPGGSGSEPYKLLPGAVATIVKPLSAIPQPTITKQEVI
CSN deneddyl inh – CSN deneddylation inhibition; Q92905; Purified CSN, SCF-Nedd8-OG deneddylation, fluorescence polarization; inhibition, % at 12.5 µM; 360,000 compounds, 0.38% hits;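 active = pattern-corrected inhibition above about 35%, with an unprinted fluorescence ratio check between 0.5 and 1.5, limit read from the data, passing the limit was not always enough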;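 also: 0% = enzyme with substrate and 100% = substrate without enzyme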
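Test system: purified human Csn5 enzyme expressed in HEK293T cells. Amount: 0.24 nM enzyme. Reagent: SCFSkp2-Nedd8OG substrate at 10 nM final. Schedule: 90 min incubation of compound, enzyme and substrate at room temperature. Detection: fluorescence polarization. Read-out: % inhibition of substrate cleavage by Csn5.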
Active calls of the source: *; i = inactive; nt = not tested or not shown; + = active, no number.

SMILES | TPT1 inhibitor | Rpn11 block | HNF4A DNA FP | CSN deneddyl inh
CCOc1ccc(NC(=O)N(Cc2ccc(C)cc2)Cc2ccccn2)cc1 | -2 | i | -2 | 3
CS(=O)(=O)N(CC(=O)N1CCOCC1)c1cccc(Cl)c1 | nt | i | 5 | 90*
CC1CN(S(=O)(=O)c2cc(C(=O)N3CCCCC3C)ccc2Cl)CC(C)O1 (centres undefined) | nt | i | 1 | 3
CC(C)(O)CN(C(=O)c1ccccc1)C1CCCCC1 | nt | i | 3 | -3
Cc1cccc(C)c1NC(=O)CSc1nnc(C)n1CC1CCCO1 (centres undefined) | -5 | i | 115* | 0
COCCNC(=O)CCc1nnc(Cc2ccc(-c3ccccc3)cc2)o1 | 0 | i | 0 | 115*
CCCCn1c(N)c(N(CCOC)C(=O)c2cccc(S(=O)(=O)N3CCCCCC3)c2)c(=O)[nH]c1=O | 2 | i | 1 | 0
CCOC(=O)C1=C(CSc2nc(-c3ccccc3)ccc2C#N)OC(N)=C(C#N)C1c1ccccc1 (centres undefined) | 21 | nt | 39* | 39*
CN(C)c1ccc(C(=N)Cc2ccc3ccccc3n2)cc1 | nt | i | 26 | 44*
Cc1cn([C@H]2C[C@H](O)[C@@H](CCC(=O)NCc3ccc(N(C)C)cc3)O2)c(=O)[nH]c1=O | nt | i | 2 | -3
Cc1cccc(-n2nc3c(c2NC(=O)c2ccco2)CSC3)c1C | 3 | i | -20 | 36*
Cc1ccc(Cc2c(-c3cccc(Cl)c3)nc3ccc(Cl)cn23)cc1 | nt | i | 11 | 39*
O=C(Oc1cccc([N+](=O)[O-])c1)c1ccc2c(=O)n3c(nc2c1)CCC3 | nt | i | -5 | -1
CCC(C)NC(=O)C1CCN(S(=O)(=O)c2cccc3nonc23)CC1 (centres undefined) | -2 | i | 1 | 3
CN=C1S/C(=C\c2ccc(O)c(OC)c2)C(=O)N1C | 2 | i | 3 | 7
CCCCNc1c(-c2cccc(OC)c2)nc2nc(C)cc(C)n12 | nt | nt | 2 | 0
CCC1(CC)NC(=O)N(CC(=O)Nc2ccc(OCc3ccccc3)cc2)C1=O | nt | i | 5 | 2
N#C/C(=C\c1ccccc1OCc1ccc(C(=O)O)cc1)C(=O)Nc1ccc(O)cc1 | -1 | i | 1 | -7
O=C(CCCN1C(=O)/C(=C/c2ccccc2)SC1=S)Nc1ccc(C(=O)O)c(O)c1 | -3 | i | 1 | 5
CCCSc1nc2sc3c(c2c(=O)[nH]1)CCN(Cc1ccccc1)C3 | 82* | + | 17 | 12
COc1ccc(-c2cn3c(C)c(C(=O)Nc4cccc(C)n4)sc3n2)cc1 | 7 | i | 11 | 3
COCCCn1c(=O)/c(=C\c2ccccc2OC(F)F)s/c1=C(/C#N)C(=O)NC(C)C | 4 | nt | 22 | 36*
S=c1[nH]ncn1/N=C/c1ccccc1 | -4 | i | 44* | 1
CC(C)CN1CCC(=O)N(CCSc2ccccc2)CC1 | -3 | i | 1 | -6
CC1CCCC(C)N1C(=O)CSc1nnc(-c2ccco2)n1C (centres undefined) | nt | i | -2 | -8
SMILES | TPT1 inhibitor | Rpn11 block | HNF4A DNA FP | CSN deneddyl inh
CSc1ccc(Cl)c(C(=O)OCC(=O)N2CCN(c3ccccc3)CC2)c1 | nt | i | -2 | -2
CCOc1ccccc1N1CC(C(=O)NNC(=O)c2ccc(F)cc2)CC1=O (centres undefined) | 1 | i | -3 | +
Cc1cc(C)nc(Sc2ccc(/C=C(\C#N)C(=O)Nc3ccccc3)o2)n1 | 11 | i | 71* | 9
Cc1ccc(S(=O)(=O)c2cc3c(=O)n4ccccc4nc3n(Cc3ccco3)c2=N)cc1 | 24 | i | -26 | 38*
CCOC(=O)c1cnn2c(C)cc(-c3ccccc3)nc12 | 0 | i | 53* | -5
Cn1nc(C(=O)OCC(=O)Nc2ccc(F)cc2Cl)c2ccccc2c1=O | nt | i | 0 | -8
Cc1ccc(NC(=O)Cn2nnc(C(=O)NCCc3ccccc3)c2N)c(C)c1 | -1 | i | -2 | 55*
O=C(OCCSCCOC(=O)C1CC=CCC1)C1CC=CCC1 (centres undefined) | nt | i | -1 | -7
